Published values pooled from the literature.
Target: High affinity nerve growth factor receptor (NTRK1, Homo sapiens, UniProt P04629)

CC(C)(C)c1ccc(-c2nc(CBr)nn2-c2cccc(O)c2)cc1
remaining binding (cell-free assay, competition with immobilised ligand; 10 µM): 71%

O=C(c1ccc(Nc2nccc(-c3cc4ccccc4s3)n2)cc1)N1CCC(N2CCCC2)CC1
remaining binding (binding, competition with immobilised ligand; 1 µM): 25%

COc1cnc(Nc2cccc(S(N)(=O)=O)c2)nc1N1CCN(c2ccccc2)CC1
remaining binding (binding, competition with immobilised ligand; 1 µM): 58%

Cc1cc(Nc2nccc(C)n2)cc(-c2cnc([C@@]3(O)CC[C@H](C(=O)O)C(C)(C)C3)s2)c1
remaining binding (binding, competition with immobilised ligand; 1 µM): 30.2%

C[C@H]1CCN(c2nccc(-c3cnn4ncccc34)n2)C1
remaining binding (binding; 1 µM): 68%

Nc1ncc2c(n1)-c1c([nH]c3ccc(C#CC4CC4)cc13)CCCC2
remaining binding (binding, competition with immobilised ligand; 1 µM): 69%

N[C@@H]1CCN(c2nccc(-c3cnn4ncccc34)n2)C1
remaining binding (binding; 1 µM): 93%

O=S(=O)(NC1CCC(c2cc(F)ccc2F)(S(=O)(=O)c2ccc(Cl)cc2)CC1)C(F)(F)F (stereo not drawn)
remaining binding (cell-free assay, competition with immobilised ligand; 1 µM): 76%

O=C(c1ccc(Nc2ncc(Cl)c(-c3cc4ccccc4s3)n2)cc1)N1CCC(N2CCCC2)CC1
remaining binding (binding, competition with immobilised ligand; 1 µM): 1.4%

CC(C)(O)c1cncc(-c2nc3ccc(F)cc3n2C2CC2)c1
remaining binding (cell-free assay, competition with immobilised ligand; 1 µM): 100%

c1cnn2ncc(-c3ccnc(N4CCC45COC5)n3)c2c1
remaining binding (binding; 1 µM): 53%

Cc1cc(-n2nc(Cc3cc(F)cc(C(F)(F)F)c3)nc2C)ccc1C(N)=O
remaining binding (cell-free assay, competition with immobilised ligand; 1 µM): 97%

CC1CCCN1c1nccc(-c2cnn3ncccc23)n1 (stereo not drawn)
remaining binding (binding; 1 µM): 87%

c1cncc(-c2cccc(Nc3nccc(NC4CCCCC4)n3)c2)c1
remaining binding (binding, competition with immobilised ligand; 10 µM): 5.3%

O=C(Nc1c[nH]nc1C(=O)NC1CCNCC1)c1cc(F)cc(F)c1
remaining binding (binding, competition with immobilised ligand; 1 µM): 100%

F[C@@H]1CCN(c2nccc(-c3cnn4ncccc34)n2)C1
remaining binding (binding; 1 µM): 86%

CN1CCN(c2ccc(Nc3nccc(-c4ccccc4)n3)cc2C(F)(F)F)CC1
remaining binding (binding; 10 µM): 9.2%

Cc1nccc(COC(=O)N2C[C@@H]3[C@@H](CNC(=O)c4ccc5[nH]nnc5c4)[C@@H]3C2)n1
remaining binding (cell-free assay, competition with immobilised ligand; 1 µM): 94%

CN(C)c1nccc(-c2cnn3ncccc23)n1
remaining binding (binding; 1 µM): 68%

CNC(=O)[C@@H]1CC[C@@H](n2c(-c3ccc4cnccc4c3)nc3ccc(C(=O)NCc4cccc(C(N)=O)c4)cc32)C1
remaining binding (binding, competition with immobilised ligand; 1 µM): 92%

CCS(=O)(=O)c1cc2cc(C[C@@](O)(CC(C)(C)c3ccc(F)cc3C(N)=O)C(F)(F)F)[nH]c2cn1
remaining binding (cell-free assay, competition with immobilised ligand; 1 µM): 74%

Cc1cnn2ncc(-c3ccnc(N(C)C)n3)c2c1
remaining binding (binding; 1 µM): 80%

N#CC1(c2ccccn2)CCN(Cc2cc(C(=O)N3CCCC3)c(=O)n3ccccc23)CC1
remaining binding (cell-free assay, competition with immobilised ligand; 1 µM): 100%

Cc1cnc(Nc2ccc(C(=O)N3CCC(N4CCCC4)CC3)cc2)nc1-c1cc2ccccc2s1
remaining binding (binding, competition with immobilised ligand; 1 µM): 0.3%
